This is a sample that favours compounds with a hit; in the whole collection about 3.8% have one here.
Yeast growth inh – chemicals that inhibit yeast BB579 growth in restrictive medium (lifespan-shortening candidates); S. cerevisiae BB579 growth, OD615, 48 h; inhibition, % at 10 µM; hit rate 0.51% among 140,000; AID 804;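 active = inhibition above a set limit, 3 SD over the mean compound inhibition, cut at about 44% in these data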
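controls = amphotericin B 10 µg/mL, positive | assay system = DeaD yeast strain BB579 | schedule = 48 h compound exposure at 30 °C after 4 h preincubation | detection = OD615 turbidity measurement | medium = restrictive CSMM-D medium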
Yeast life ext – extends the lifespan of yeast | S. cerevisiae growth with nicotinamide, OD615; deaD strain in restrictive glucose medium | inhibition of the nicotinamide effect, % at 10 µM | hit rate 0.68% among 130,000;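 active = inhibition above a set limit, placed 3 SD over the median of all compounds, cut at about 26% in these data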
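Assay system: DeaD-strain S. cerevisiae. Medium: CSMM-D glucose medium, restrictive. Reagent: nicotinamide, 1.5 mM, co-present with compound. Compound: 10 µM single point, 0.25% DMSO. Schedule: culture preincubation 4 h, compound exposure 48 h, both 30 °C. Detection: absorbance at 615 nm.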
Measles CPE – protection of cells from measles virus; Measles virus-infected cells, CPE protection, absorbance; hit rate 1.5% among 140,000; protection (pct of control), % at 4 µM; AID 841; in the data active = protection mostly above about 24%, no sharp cut-off; inactive = mostly below about 26%
RAM inhibit – yeast RAM network inhibition | S. cerevisiae dse1pr::URA3 reporter, 5-FOA growth OD615, 2 d; analog-sensitive cbk1-as2 kinase mutant strain | inhibition, % at 50 µM | hit rate 1.8% among 190,000 | AID 868;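 active = inhibition above a set limit, 3 SD over mean compound inhibition, cut at about 8.4% in these data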;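 also: inhibition rescues growth on 5-FOA so higher OD means more RAM inhibition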
RAM 5-FOA – RAM network inhibition, efflux-deficient strain; shares compounds with RAM inhibit; S. cerevisiae efflux-deficient reporter strain, 5-FOA growth OD615, 2 days; max inhibition, %; 1,200 tested, under 10 active; call rule not given here
Of the large screens only hits and unclear results are named; the others gave an inactive call (follow-up assays come after a bar, where shown).

CN(c1ccc(C(=O)NCCSCc2ccc(Cl)cc2)cc1)S(=O)(=O)c1ccccc1	RAM inhibit 20 | RAM 5-FOA inactive
CC1CC(C)(C)NC(=S)N1CC(=O)NCc1ccc2c(c1)OCO2 (stereo not drawn)	none (no result: Yeast growth inh, Yeast life ext, Measles CPE)
CC(=O)Nc1ccc(S(=O)(=O)NC(CC(=O)NCCCN2CCOCC2)C(C)C)cc1 (stereo not drawn)	none
CCOc1ccc(CNC(=O)CCn2c(=O)oc3ccccc32)cc1	none
COc1cccc(-c2csc3nnc(SCC(=O)NCc4cccs4)n23)c1	RAM inhibit 17 | RAM 5-FOA inactive
CCOC(=O)c1c(C)n(OC)c2ccc3c(no[n+]3[O-])c12	none
Cc1ccc(SCCNC(=S)Nc2ccc(C)c(C)c2)cc1	RAM inhibit 13 | RAM 5-FOA inactive
CN(Cc1cc(-c2ccccc2)on1)C(=O)c1cc(COc2c(F)cccc2F)on1	RAM inhibit 21 (no result: Yeast growth inh, Yeast life ext, Measles CPE) | RAM 5-FOA inactive
O=C(COC(=O)c1cc(-c2cccc(Br)c2)nc2ccccc12)NCC1CCCO1 (stereo not drawn)	RAM inhibit 15.3 (no result: Yeast growth inh, Yeast life ext, Measles CPE) | RAM 5-FOA inactive
COc1c2ccoc2nc2c(OC)c(O)ccc12	none (no result: Yeast growth inh, Yeast life ext, Measles CPE)
Cc1cc(C(=O)CSc2ccc(Cl)cc2)cc(C)c1OC(=S)N(C)C	RAM inhibit 12.1 | RAM 5-FOA inactive
CCSC1=N/C(=C\c2cccnc2)C(=O)N1c1ccccc1	none
CCOC(=O)c1cc2c(ccn2C)n1CC(=O)N(Cc1ccccc1)c1ccc(F)cc1	none
CCC1CCCCN1S(=O)(=O)c1ccc(S(=O)(=O)N(Cc2cccs2)C2CC2)cc1 (stereo not drawn)	Yeast life ext 33, Measles CPE 42, RAM inhibit 13 | RAM 5-FOA inactive
COc1ccccc1Nc1nc2c(C)cccc2cc1C#N	RAM inhibit 13 | RAM 5-FOA inactive
CCN=C1S/C(=C\c2cc(OCC)c(O)cc2Br)C(=O)N1CC	RAM inhibit 12 | RAM 5-FOA inactive
CC(=O)OCC1(C)CN(c2ccccc2)NC1=O (stereo not drawn)	none (no result: Yeast growth inh, Yeast life ext, Measles CPE)
CCCc1cc(C(=O)OC)c(NC(=O)c2cc(C)on2)s1	RAM inhibit 12.2 (no result: Yeast life ext) | RAM 5-FOA inactive
O=C(c1sc(N2CCOCC2)nc1-c1ccccc1)N1CCCCC1	none
CC(C)COC(=O)/C(C#N)=C/c1cn(Cc2ccccc2)c2ccccc12	RAM inhibit 19 | RAM 5-FOA inactive
Cn1nnnc1SCC(=O)Nc1cc(S(=O)(=O)N2CCCC2)ccc1Cl	none (no result: Yeast growth inh, Yeast life ext, Measles CPE)
CCCC1S/C(=N/N=C/c2ccc(OC)cc2)N(Cc2ccc(OC)cc2)C1=O (stereo not drawn)	RAM inhibit 13 | RAM 5-FOA inactive
O=C(CCCC(=O)N(CC(=O)NC1CCCC1)Cc1ccc(F)cc1)Nc1ccccn1	none
Cc1ccc(-n2c(SCC(=O)N3CCCc4ccccc43)nnc2-c2cccnc2)c(C)c1	RAM inhibit 12 | RAM 5-FOA inactive
CCN(CC)S(=O)(=O)c1ccc(NC(=O)COC(=O)c2ccc(Br)o2)cc1	RAM inhibit 47 | RAM 5-FOA inactive
COc1ccc([N+](=O)[O-])cc1NC(=O)CSCc1ccccc1	none
CCN(CC)S(=O)(=O)c1cccc(NC(=O)CCSc2ccc(Cl)cc2)c1	RAM inhibit 14 | RAM 5-FOA inactive
COc1ccc(NS(=O)(=O)c2ccc(N3CCOCC3)c(NC(=O)c3ccccc3Cl)c2)cc1	none
CC(NC(=O)Cc1cccs1)c1ccccc1 (stereo not drawn)	none (no result: Yeast growth inh, Yeast life ext, Measles CPE)
Cc1cc(C)c(C#N)c(SCC(=O)c2ccc(Cl)cc2Cl)n1	none
O=C(CCNC(=O)c1ccccc1)OCC(=O)c1ccccc1	none (no result: Yeast growth inh, Yeast life ext, Measles CPE)
CCOCCCNC(=S)N1CCCN(c2nc3cc(C)c(C)cc3cc2C#N)CC1	RAM inhibit 17.5 (no result: Yeast growth inh, Yeast life ext, Measles CPE) | RAM 5-FOA inactive
COc1ccc(C(=O)/C=C/Nc2ccc(S(=O)(=O)Nc3nc(C)cc(C)n3)cc2)cc1OC	none
CCCCn1c(CN2CCN(c3cccc(Cl)c3)CC2)nc2c1c(=O)[nH]c(=O)n2C	none (no result: Yeast life ext)
Cc1cccc(NC(=O)N2CCCC2C(=O)Nc2ccccc2)c1 (stereo not drawn)	none (no result: Yeast growth inh, Yeast life ext, Measles CPE)
O=C(/C=C/c1ccc(-c2ccccc2[N+](=O)[O-])o1)c1ccc(Br)cc1	RAM inhibit 11.9 | RAM 5-FOA inactive
CC(=O)NCCn1c(SCc2cccc([N+](=O)[O-])c2)nc2ccccc2c1=O	RAM inhibit 11.6 (no result: Yeast growth inh, Yeast life ext, Measles CPE) | RAM 5-FOA inactive
O=C(c1ccc(C(F)(F)F)cc1)N1CCC(=O)N(C(COCc2ccccc2)Cc2ccccc2)CC1 (stereo not drawn)	RAM inhibit 25.6 | RAM 5-FOA inactive
CC(=O)NC(CSC(CC(=O)c1ccco1)c1ccc(C)cc1)C(=O)O (stereo not drawn)	none (no result: Yeast growth inh, Yeast life ext, Measles CPE)
Cc1cc(C(=O)C[N+]2(C)CCOCC2)c(C)n1-c1ccc(Br)cc1	none (no result: Yeast growth inh, Yeast life ext, Measles CPE)
COCCCNC(=O)Cn1c(=O)n(Cc2ccc(C(=O)NCCc3ccc(OC)c(OC)c3)cc2)c(=O)c2ccccc21	none (no result: Yeast growth inh, Yeast life ext, Measles CPE)
O=C(NCCCN1CCOCC1)C(=O)NCc1ccc(Cl)cc1	none (no result: Yeast growth inh, Yeast life ext, Measles CPE)
COc1ccccc1N(CC(O)CN(c1ccccc1)S(C)(=O)=O)S(=O)(=O)c1ccccc1 (stereo not drawn)	none
Cc1ccc(SCC(=O)N2c3ccccc3Sc3ccccc32)cc1	RAM inhibit 14 | RAM 5-FOA inactive
N#CC(Nc1ccccc1)c1ccccc1OCc1ccccc1 (stereo not drawn)	RAM inhibit 14 | RAM 5-FOA inactive
Cc1ccc(N(C(C)C(=O)NCc2ccncc2)S(C)(=O)=O)cc1C (stereo not drawn)	none (no result: Yeast growth inh, Yeast life ext, Measles CPE)
c1cnn(Cc2cnc(N3CCOCC3)s2)c1	none (no result: Yeast growth inh, Yeast life ext, Measles CPE)
CCOc1c(Cl)cc(C(=O)Nc2ccccc2-c2ccccc2)cc1Cl	RAM inhibit 13.9 | RAM 5-FOA inactive
COC(=O)c1sccc1NC(=O)COc1ccccc1Cl	none
COc1ccc(CCN(Cc2cccs2)S(=O)(=O)c2ccc(C(=O)O)cc2)cc1OC	RAM inhibit 13.2 (no result: Yeast growth inh, Yeast life ext, Measles CPE) | RAM 5-FOA inactive
COc1ccc(NC(=O)CSc2nc3ccccc3c(=O)n2CCNC(C)=O)c(OC)c1	RAM inhibit 11.9 | RAM 5-FOA inactive
CC(c1ccccc1)N1CC(C(=O)N2CCN(c3ccc(F)cc3)CC2)CC1=O (stereo not drawn)	none
CC1=C(C)/C(=N/OC(=O)c2cccc([N+](=O)[O-])c2)C=CC1=O	none (no result: Yeast life ext)
Cc1ccc(C(=O)/C=C/c2ccc(-c3ccccc3[N+](=O)[O-])o2)cc1	RAM inhibit 14.6 | RAM 5-FOA inactive
CCCC1S/C(=N/N=C/c2ccc(OC)cc2)N(Cc2ccccc2)C1=O (stereo not drawn)	RAM inhibit 15 | RAM 5-FOA inactive
Cc1[nH]c2ccccc2c1/C=N/Nc1ccc([N+](=O)[O-])cc1S(=O)(=O)Nc1ccc(Cl)cc1	RAM inhibit 13.8 | RAM 5-FOA inactive
O=C(COC(=O)CCc1c[nH]c2ccccc12)NC(c1ccccc1)c1ccccc1	RAM inhibit 17 | RAM 5-FOA inactive
COC(=O)/C(=C/c1c[nH]c2ccccc12)NC(C)=O	none
